Data: PMC9055346 (RSC Advances, 2020)
Several values for one entry are separate records, joined by “and”; a condition that tells them apart may be missing. Equal values may be shown once.

How the values were obtained:
[1] = target: AChE from electric eel (EeAChE) (Electrophorus electricus, UniProt O42275); experiment: In vitro AChE inhibition, modified Ellman's method; format: biochemical; settings: for IC50: EeAChE IC50 ± SEM, mean of three independent experiments; for AChE inhibitory activity (in words): up to 10 mM; for inhibition at 156 µM / inhibition at 312 µM / inhibition at 625 µM / inhibition at 1250 µM / inhibition at 2500 µM / inhibition at 5000 µM / inhibition at 10000 µM: read-out: % of AChE inhibition
[2] = Antioxidant assay, ORAC-FL method; settings: compound and Trolox at 8 μM, 37 °C, three independent experiments
Method in brief: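 ORAC-FL in 75 mM phosphate buffer, 200 μL total: test compound, Trolox (both 8 μM) or buffer blank with 150 nM fluorescein solution, kept dark at 37 °C for 30 min. Then 12 mM AAPH solution is added and fluorescence (ex 485/em 535 nm) read every 1 min for 15 min. Net AUC vs blank is expressed as Trolox equivalents (Trolox = 1). Triplicates; three independent experiments, mean ± SEM.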

[3] = Metal chelation study by UV spectrophotometer; format: physicochemical; settings: for chelation of Al^3+ (in words): UV spectra 200 to 600 nm
Method in brief: (§1)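 UV spectra from 200 to 600 nm at 37 °C. Test compound and metal salt (FeCl3, CuCl2, ZnSO4·H2O or AlCl3·6H2O) are combined at 100 μM each and incubated at 37 °C for 30 min. Compound-alone spectra use water in place of metal. Read-outs are % change in absorbance, (+) for decrease and (−) for increase, plus band shift.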

[4] = Metal chelation study by UV spectrophotometer; format: physicochemical; settings: for chelation of Fe^3+ (in words): UV spectra 200 to 600 nm
Method in brief: as §1

[5] = Affinity study of 5i towards Fe^3+ in metal pool; format: physicochemical; settings: Zn^2+, Cu^2+, Ca^2+, Mg^2+, Na^+ and K^+ and 5i, 100 μM each
[6] = Stoichiometric study of Fe^3+–5i complex; format: physicochemical; settings: Fe^3+ 0–100 μM, 5i 100 μM; at 239 nm and 327 nm as printed
Method in brief: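 UV titration at 37 °C: 100 μM test compound in a cuvette receives 20 μL aliquots of 1 mM FeCl3, raising Fe3+ in 10 μM steps to a final 10–100 μM. Spectra are recorded after each addition. A Job's plot is built from band absorbances, and the mole fraction is obtained by extrapolation.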

[7] = Metal chelation study, selectivity towards essential metals; format: physicochemical; settings: UV spectra
Method in brief: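 KCl, NaCl, CaSO4 or […] solutions are mixed with test compound at 100 μM each ligand and metal, incubated at 37 °C for 30 min, and scanned by UV from 200 to 600 nm, with compound-alone spectra taken in water. For the affinity check, Fe3+, Zn2+, Cu2+, Ca2+, Mg2+, Na+ and K+ are mixed at equal concentrations with test compound at 100 μM.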

AChE from electric eel (EeAChE), sequence (O42275 24-633): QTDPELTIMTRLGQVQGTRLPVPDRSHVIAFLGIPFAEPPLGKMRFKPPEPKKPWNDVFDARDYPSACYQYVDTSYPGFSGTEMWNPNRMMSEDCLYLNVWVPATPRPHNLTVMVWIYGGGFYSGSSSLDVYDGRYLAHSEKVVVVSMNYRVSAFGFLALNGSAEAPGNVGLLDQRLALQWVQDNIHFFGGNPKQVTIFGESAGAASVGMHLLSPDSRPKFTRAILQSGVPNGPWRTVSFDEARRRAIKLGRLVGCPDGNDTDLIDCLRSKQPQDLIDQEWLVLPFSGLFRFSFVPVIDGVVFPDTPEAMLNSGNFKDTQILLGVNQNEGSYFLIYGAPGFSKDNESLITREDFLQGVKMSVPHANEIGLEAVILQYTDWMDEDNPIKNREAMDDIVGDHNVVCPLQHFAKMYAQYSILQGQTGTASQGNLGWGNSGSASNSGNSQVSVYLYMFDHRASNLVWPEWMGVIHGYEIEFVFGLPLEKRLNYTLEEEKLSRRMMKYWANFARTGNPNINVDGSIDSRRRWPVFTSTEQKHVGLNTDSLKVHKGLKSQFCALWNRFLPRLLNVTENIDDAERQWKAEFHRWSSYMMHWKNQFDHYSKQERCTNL

Row | SMILES | IC50 [1] | ORAC index ± SEM [2] | inhibition at 156 µM [1] | inhibition at 312 µM [1] | inhibition at 625 µM [1] | inhibition at 1250 µM [1] | inhibition at 2500 µM [1] | inhibition at 5000 µM [1] | inhibition at 10000 µM [1] | further results
1 | Cc1ncc(COCc2cn(Cc3ccccc3)nn2)c(CO)c1O [Compound 5a, 5-(((1-Benzyl-1H-1,2,3-triazol-4-yl)methoxy)methyl)-4-(hydroxymethyl)-2-methylpyridin-3-ol] | > 10 mM | 1.0564 Trolox equivalents | – | – | – | – | – | – | – | AChE inhibitory activity (in words) [1]: inactive
2 | Cc1ccc(Cn2cc(COCc3cnc(C)c(O)c3CO)nn2)cc1 [Compound 5b, 4-(Hydroxymethyl)-2-methyl-5-(((1-(4-methylbenzyl)-1H-1,2,3-triazol-4-yl)methoxy)methyl)pyridin-3-ol] | 3.38 mM | 1.8428 Trolox equivalents | – | – | – | – | – | – | – | –
3 | Cc1cccc(Cn2cc(COCc3cnc(C)c(O)c3CO)nn2)c1 [Compound 5c, 4-(Hydroxymethyl)-2-methyl-5-(((1-(3-methylbenzyl)-1H-1,2,3-triazol-4-yl)methoxy)methyl)pyridin-3-ol] | 1.38 mM | 2.0164 Trolox equivalents | 22.5% | 26.9% | 39.1% | 53.8% | 64.1% | 73.4% | 81.9% | chelation of Al^3+ (in words) [3]: chelated; chelation of Fe^3+ (in words) [4]: chelated
4 | Cc1ccccc1Cn1cc(COCc2cnc(C)c(O)c2CO)nn1 [Compound 5d, 4-(Hydroxymethyl)-2-methyl-5-(((1-(2-methylbenzyl)-1H-1,2,3-triazol-4-yl)methoxy)methyl)pyridin-3-ol] | 0.907 mM | 1.9723 Trolox equivalents | 33.5% | 36.4% | 51.1% | 58.6% | 69.6% | 81.3% | 86% | –
5 | COc1cccc(Cn2cc(COCc3cnc(C)c(O)c3CO)nn2)c1 [Compound 5e, 4-(Hydroxymethyl)-5-(((1-(3-methoxybenzyl)-1H-1,2,3-triazol-4-yl)methoxy)methyl)-2-methylpyridin-3-ol] | 4.57 mM | 1.8862 Trolox equivalents | – | – | – | – | – | – | – | –
6 | COc1cc(Cn2cc(COCc3cnc(C)c(O)c3CO)nn2)cc(OC)c1 [Compound 5f, 5-(((1-(3,5-Dimethoxybenzyl)-1H-1,2,3-triazol-4-yl)methoxy)methyl)-4-(hydroxymethyl)-2-methylpyridin-3-ol] | 2.65 mM | 2.3425 Trolox equivalents | – | – | – | – | – | – | – | –
7 | Cc1ncc(COCc2cn(Cc3ccc(F)cc3)nn2)c(CO)c1O [Compound 5g, 5-(((1-(4-Fluorobenzyl)-1H-1,2,3-triazol-4-yl)methoxy)methyl)-4-(hydroxymethyl)-2-methylpyridin-3-ol] | 6.47 mM | 1.4489 Trolox equivalents | – | – | – | – | – | – | – | –
8 | Cc1ncc(COCc2cn(Cc3cccc(F)c3)nn2)c(CO)c1O [Compound 5h, 5-(((1-(3-Fluorobenzyl)-1H-1,2,3-triazol-4-yl)methoxy)methyl)-4-(hydroxymethyl)-2-methylpyridin-3-ol] | 1.54 mM | 2.1015 Trolox equivalents | 19% | 25.5% | 35.1% | 56.4% | 60.5% | 66.6% | 69% | –
9 | Cc1ncc(COCc2cn(Cc3cc(F)cc(F)c3)nn2)c(CO)c1O [Compound 5i, 5-(((1-(3,5-Difluorobenzyl)-1H-1,2,3-triazol-4-yl)methoxy)methyl)-4-(hydroxymethyl)-2-methylpyridin-3-ol] | 1.56 mM | 1.21 ± 0.28 Trolox equivalents and 1.2138 Trolox equivalents | 15% | 26.6% | 35.4% | 43% | 61.4% | 66.8% | 77.9% | affinity towards Fe^3+ in the metal pool (in words) [5]: showed affinity towards Fe^3+ in the metal pool; mole fraction from Job's plot [6]: 0.5; chelation of Ca^2+, Mg^2+, Na^+ and K^+ (in words) [7]: did not chelate these metal ions at all; chelation of Al^3+ (in words) [3]: chelated; increase in absorbance with Al^3+ ([3]; at 292 nm): 104%; bathochromic shift with Al^3+ ([3]; band at 292 nm): 4 nm; chelation of Fe^3+ (in words) [4]: chelated; bathochromic shift with Fe^3+ ([4]; band at 292 nm): about 3 nm
10 | Cc1ncc(COCc2cn(Cc3ccc(Cl)cc3)nn2)c(CO)c1O [Compound 5j, 5-(((1-(4-Chlorobenzyl)-1H-1,2,3-triazol-4-yl)methoxy)methyl)-4-(hydroxymethyl)-2-methylpyridin-3-ol] | 2.72 mM | 1.9697 Trolox equivalents | – | – | – | – | – | – | – | –
11 | Cc1ncc(COCc2cn(Cc3cccc(Cl)c3)nn2)c(CO)c1O [Compound 5k, 5-(((1-(3-Chlorobenzyl)-1H-1,2,3-triazol-4-yl)methoxy)methyl)-4-(hydroxymethyl)-2-methylpyridin-3-ol] | 2.71 mM | 0.8358 Trolox equivalents | – | – | – | – | – | – | – | –
12 | Cc1ncc(COCc2cn(Cc3ccc(Cl)c(Cl)c3)nn2)c(CO)c1O [Compound 5l, 5-(((1-(3,4-Dichlorobenzyl)-1H-1,2,3-triazol-4-yl)methoxy)methyl)-4-(hydroxymethyl)-2-methylpyridin-3-ol] | 3.38 mM | 1.9421 Trolox equivalents | – | – | – | – | – | – | – | –
13 | Cc1ncc(COCc2cn(Cc3ccc(Br)cc3)nn2)c(CO)c1O [Compound 5m, 5-(((1-(4-Bromobenzyl)-1H-1,2,3-triazol-4-yl)methoxy)methyl)-4-(hydroxymethyl)-2-methylpyridin-3-ol] | 3.14 mM | 1.215 Trolox equivalents | – | – | – | – | – | – | – | –
14 | Cc1ncc(COCc2cn(Cc3cccc(Br)c3)nn2)c(CO)c1O [Compound 5n, 5-(((1-(3-Bromobenzyl)-1H-1,2,3-triazol-4-yl)methoxy)methyl)-4-(hydroxymethyl)-2-methylpyridin-3-ol] | 1.08 mM | 2.2079 Trolox equivalents | 14.7% | 25.8% | 42% | 57.4% | 70.2% | 75.9% | 86.3% | –
15 | Cc1ncc(COCc2cn(Cc3ccc(C(F)(F)F)cc3)nn2)c(CO)c1O [Compound 5o, 4-(Hydroxymethyl)-2-methyl-5-(((1-(4-(trifluoromethyl)benzyl)-1H-1,2,3-triazol-4-yl)methoxy)methyl)pyridin-3-ol] | 6.52 mM | 2.0758 Trolox equivalents | – | – | – | – | – | – | – | –
16 | Cc1ncc(COCc2cn(Cc3cccc(C(F)(F)F)c3)nn2)c(CO)c1O [Compound 5p, 4-(Hydroxymethyl)-2-methyl-5-(((1-(3-(trifluoromethyl)benzyl)-1H-1,2,3-triazol-4-yl)methoxy)methyl)pyridin-3-ol] | 3.65 mM | 0.8718 Trolox equivalents | – | – | – | – | – | – | – | –
17 | Cc1ncc(COCc2cn(Cc3ccccc3C(F)(F)F)nn2)c(CO)c1O [Compound 5q, 4-(Hydroxymethyl)-2-methyl-5-(((1-(2-(trifluoromethyl)benzyl)-1H-1,2,3-triazol-4-yl)methoxy)methyl)pyridin-3-ol] | 1.13 mM | 0.7168 Trolox equivalents | 22.5% | 26.9% | 39.1% | 53.8% | 64.1% | 73.4% | 81.9% | chelation of Al^3+ (in words) [3]: chelated; chelation of Fe^3+ (in words) [4]: chelated
18 | Cc1ncc(CO)c(CO)c1O [Pyridoxine, reference compound] | – | 0.5249 Trolox equivalents | – | – | – | – | – | – | – | AChE inhibitory activity (in words) [1]: not an AChE inhibitor; AChE inhibitory activity (in words) ([1]; listed as pyridoxine): inactive
19 | Cc1c(C)c2c(c(C)c1O)CCC(C)(C(=O)O)O2 (stereo not drawn) [Trolox, reference compound] | – | 1 Trolox equivalents | – | – | – | – | – | – | – | –
